Measured values as given in ChEMBL document CHEMBL1147518, “Hydroxytriamides as potent gamma-secretase inhibitors” (Bioorg Med Chem Lett, 2004).

Each compound was assayed against Gamma-secretase (assay: Inhibition of gamma-secretase activity in H4 human neuroglioma cells by measuring amyloid beta production; Inactive).
Format: cell-based
How it was run: (§1)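 H4 human neuroglioma cells expressing HPLAP-βAPP164SFAD, grown in high-glucose DMEM with 10% FBS, pen-strep, 2 mM glutamine and geneticin, plated in 96 wells; after attachment, medium swapped for Ultraculture containing compound (1% DMSO final), overnight incubation. Aβ1-40 in conditioned medium measured by sandwich ELISA (C-terminal Aβ40-specific capture, HRP N-terminal detection, TMB/phosphoric acid). Means of two experiments, 16 data points each.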

| IC50 [nM] | SMILES |
| --- | --- |
| > 2500 | CCCCN(C)C(=O)[C@H](CCCCN)NC(=O)[C@H](CC(C)C)NC(=O)Cc1cc(F)cc(F)c1 |
| > 2500 | CCCCN(C)C(=O)[C@H](CC(=O)O)NC(=O)[C@H](CC(C)C)NC(=O)Cc1cc(F)cc(F)c1 |
| > 2500 | CCCCN(C)C(=O)[C@H](CC1CCCCC1)NC(=O)[C@@H](CC(C)C)NC(=O)Cc1cc(F)cc(F)c1 |
| > 2500 | CCCCN(C)C(=O)[C@H](CC1CCCCC1)NC(=O)[C@@H]1CCCN1C(=O)Cc1cc(F)cc(F)c1 |

What follows are compounds tested against Gamma-secretase (assay: Inhibition of gamma-secretase activity in H4 human neuroglioma cells by measuring amyloid beta production).
Format: cell-based
How it was run: as §1

| SMILES | IC50 [nM] |
| --- | --- |
| CCCCN(C)C(=O)[C@H](CC1CCCCC1)NC(=O)[C@H](CC(C)C)NC(=O)[C@@](C)(OC)c1ccccc1 | > 2500 |
| COC(=O)[C@H](CC1CCCCC1)NC(=O)[C@H](CC(C)C)NC(=O)Cc1ccccc1 | 800 |
| CCCCN(C)C(=O)[C@H](CC1CCCCC1)NC(=O)[C@H](Cc1ccccc1)NC(=O)Cc1cc(F)cc(F)c1 | 2400 |
| CC(C)C[C@H](NC(=O)Cc1ccc2ccccc2c1)C(=O)N[C@@H](CC1CCCCC1)[C@H](O)Cc1ccccc1C(=O)NC(C)(C)C | 4.7 |
| CCCCN(C)C(=O)[C@H](CC1CCCCC1)NC(=O)CNC(=O)Cc1cc(F)cc(F)c1 | 300 |
| CCOC(=O)[C@H](CC1CCCCC1)NC(=O)[C@H](CC(C)C)NC(=O)Cc1ccccc1 | 900 |
| CC(C)C[C@H](NC(=O)Cc1ccccc1)C(=O)N[C@@H](CC1CCCCC1)C(=O)N1CCCCC1 | 50 |
| CC(C)CCC(=O)[C@H](CC1CCCCC1)NC(=O)[C@H](CC(C)C)NC(=O)Cc1ccccc1 | 300 |
| CCCCN(C)C(=O)[C@H](CC1CCCCC1)NC(=O)[C@H](CC(C)C)NC(=O)[C@](C)(OC)c1ccccc1 | > 2500 |
| CC(C)CNC(=O)[C@H](CC1CCCCC1)NC(=O)[C@H](CC(C)C)NC(=O)Cc1ccccc1 | 150 |
| CCCCN(C)C(=O)[C@H](CC1CCCCC1)NC(=O)[C@@H]1CCCCN1C(=O)[C@@H](O)c1ccccc1 | > 2500 |
| CC(C)CC[C@@H](O)[C@H](CC1CCCCC1)NC(=O)[C@H](CC(C)C)NC(=O)Cc1ccccc1 | 1200 |
| CC(C)C[C@H](NC(=O)Cc1ccccc1)C(=O)N[C@@H](CC1CCCCC1)C(=O)N(C)Cc1ccccc1 | 39 |
| CCCCN(C)C(=O)[C@@H]1Cc2ccccc2CN1C(=O)[C@H](CC(C)C)NC(=O)[C@@H](O)c1ccccc1 | 66 |
| CCCCN(C)C(=O)[C@H](CC1CCCCC1)NC[C@H](CC(C)C)NC(=O)[C@@H](O)c1ccccc1 | > 2500 |
| CCCCN(C)C[C@H](CC1CCCCC1)NC(=O)[C@H](CC(C)C)NC(=O)Cc1ccccc1 | 1700 |

Results, then the compound that gave them:

| IC50 [nM] | SMILES |
| --- | --- |
| 2000 | CCCCN(C)C(=O)[C@H](CC1CCCCC1)NC(=O)[C@H](CC(C)C)NC(=O)[C@@H](OC)c1ccccc1 |
| 408 | CCCCN(C)C(=O)[C@H](CC1CCCCC1)NC(=O)[C@H](CC(C)C)NC(=O)Cc1cc(C(F)(F)F)cc(C(F)(F)F)c1 |
| 1100 | CCCCN(C)C(=O)[C@H](CC1CCCCC1)NC(=O)[C@H](CC(C)C)NC(=O)Cc1ccc(N)cc1 |
| 52 | CCCCN(C)C(=O)[C@H](CC1CCCCC1)NC(=O)[C@H](CC(C)C)NC(=O)Cc1cccc(Cl)c1 |
| 240 | CCCCNC(=O)[C@H](CC1CCCCC1)NC(=O)[C@H](CC(C)C)NC(=O)Cc1ccccc1 |
| 160 | CCCCN(C)C(=O)[C@H](CC1CCCCC1)NC(=O)[C@H](CC(C)C)NC(=O)CCc1ccccc1 |
| > 2600 | CCCCN(C)C(=O)[C@H](CC1CCCCC1)NC(=O)[C@H](CC(C)C)NC(=O)/C=C/c1ccccc1 |
| 102 | CC(C)C[C@H](NC(=O)Cc1ccccc1)C(=O)N[C@@H](CC1CCCCC1)C(=O)N(C)C |
| > 2500 | CCCCN(C)C(=O)[C@H](CC1CCCCC1)NC(=O)[C@H](CC(C)C)NC(=O)[C@](C)(O)c1ccccc1 |
| > 2500 | CCCCN(C)C(=O)[C@H](CC1CCCCC1)NC(=O)[C@H](CC(C)C)NC(=O)[C@H](OC)c1ccccc1 |
| 240 | CCCCN(C)C(=O)[C@H](CC1CCCCC1)NC(=O)[C@H](CC(C)C)NC(=O)[C@H](O)c1ccccc1 |
| 480 | CCCCN(C)C(=O)[C@H](CC1CCCCC1)NC(=O)[C@H](CC(C)C)NC(=O)Cc1cccc(OC)c1 |
| 20 | CCCCN(C)C(=O)[C@H](CC1CCCCC1)NC(=O)[C@H](CC(C)C)NC(=O)Cc1cccc(F)c1 |
| 36 | CCCCN(C)C(=O)[C@H](CC1CCCCC1)NC(=O)[C@H](CC(C)C)NC(=O)Cc1ccc(F)cc1 |
| 1 | CCCCN(C)C(=O)[C@H](CC1CCCCC1)NC(=O)[C@H](CC(C)C)NC(=O)C(O)(O)c1ccccc1 |
| 32 | CCCCN(C)C(=O)[C@H](CC1CCCCC1)NC(=O)[C@H](C)NC(=O)Cc1cc(F)cc(F)c1 |
| 280 | CCCCN(C)C(=O)[C@H](CC1CCCCC1)NC(=O)[C@H](CC(C)C)NC(=O)Cc1ccccc1F |
| 13 | CC(C)C[C@H](NC(=O)Cc1ccccc1)C(=O)N[C@@H](CC1CCCCC1)C(=O)N(C)CC(C)C |
| 1000 | CCCCN(C)C(=O)[C@@H](CC1CCCCC1)NC(=O)[C@H](CC(C)C)NC(=O)Cc1ccccc1 |
| 3200 | CCCCN(C)C(=O)[C@H](CC1CCCCC1)NC(=O)[C@H](CC(C)C)NC(=O)c1ccccc1 |
| 454 | CCCCN(C)C(=O)[C@H](CC1CCCCC1)NC(=O)[C@H](CC(C)C)NC(=O)Cc1cccc(C)c1 |
| 130 | CON(C)C(=O)[C@H](CC1CCCCC1)NC(=O)[C@H](CC(C)C)NC(=O)Cc1ccccc1 |
| 800 | CCCCN(C)C(=O)[C@H](CC1CCCCC1)NC(=O)[C@H](CC(C)C)NC(=O)Cc1cc(OC)cc(OC)c1 |
| 55 | CCCCN(CC)C(=O)[C@H](CC1CCCCC1)NC(=O)[C@H](CC(C)C)NC(=O)Cc1ccccc1 |
| 17 | CCCCN(C)C(=O)[C@H](CC1CCCCC1)NC(=O)[C@H](CC(C)C)NC(=O)Cc1ccccc1 |
| > 2500 | CCCCN(C)C(=O)[C@H](CC1CCCCC1)NC(=O)[C@H](CC(C)C)NC(=O)Cc1cccc(N)c1 |
